Measured values from paper PMC2847389 (ACS nano, 2010).

Experiment: Circulation retention / AuNP probe clearance in vivo
Design: species or system athymic nude mice
Conditions: i.v., within the first hour, normalised to 1 min post-injection, n = 5
Outline: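 Male Nu/nu mice, 6-8 weeks old, anaesthetised with Avertin (240 mg/kg i.p.). Dosed i.v. by tail vein with 1 mg probe in 100 μl water, or the equivalent dye-labeled peptide in sterile water. Serum was taken at each time point after euthanasia. 100 μl serum was incubated with DTT (~286 mM final) for 16 h at RT. Q670 read at 644/670 nm. Mean ± s.d., n = 5.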

In the case of “Q670 (or BHQ2)-(His-Ser-Ser-Lys-Leu-Gln)-Cys [uncomplexed peptide]”, the “% of initial administered amount removed from serum” value is reported as “more than 90%”.
